In assay [1] the target is T1, GST-Hsp90α CTD (Homo sapiens, UniProt P07900). Nature of the assay: ADH aggregation. It is filed as biochemical. Particulars: for inhibition of Hsp90 CTD chaperone (anti-aggregation) activity, ADH aggregation assay: 40 μM compound, 500 nM Hsp90 CTD, 55 °C, end point 90 min. In short, it runs like this: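 Reaction: 6.2 μM equine ADH, with or without 500 nM GST-Hsp90α CTD and compound. Aggregation induced at 55 °C, read as absorbance at 360 nm every minute for 90 min. The 90-min endpoint was used, with the mean of ADH alone set to 100%. Three independent experiments.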

The target of assay [2] is T2, Hsp90β (Homo sapiens, UniProt P08238). In words: Transcreener ADP Hsp90 ATPase assay. It is filed as biochemical.
A further assay concerns the target His6-Hsp90β CTD (Homo sapiens, UniProt P08238). Nature of the assay: BS3 crosslinking dimerization/oligomerization assay, His6-Hsp90β CTD. It is filed as biochemical. Particulars: for oligomerization state of His6-Hsp90β CTD (crosslinking): 2 μM protein, BS3 crosslinker.
For assay [3], the target named is T2, Hsp90β. Nature of the assay: Competitive displacement of FITC-GA. It is filed as binding. Particulars: competitor 3 nM to 3 μM; 60 nM Hsp90β, 5 nM FITC-GA.
The next assay relates to LNCaP cells. In words: Western blot of Hsp90 clients and heat shock proteins in LNCaP cells. It is filed as cell-based. Particulars: 48 h. In outline: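 ATCC LNCaP cells kept in ATCC-recommended medium, authenticated and used within 20 passages. Cells treated for 48 h, trypsinised, PBS-washed and lysed in RIPA with protease inhibitors, 1 mM PMSF, 0.1% Triton X-100 and 1 mM DTT. Protein measured by Bradford before western blot. Band intensities of treated samples expressed as percentage of vehicle.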
On the technique in general: Immunoblotting shows a protein as a band on a membrane.

A further assay concerns the target Hsp70 (Homo sapiens, UniProt P0DMV8). Nature of the assay: Transcreener ADP Hsp70 ATPase assay. It is filed as biochemical. Particulars: 0.5 μM Hsp70; up to 200 μM. In short, it runs like this: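 Stopped with EDTA stop-and-detect buffer containing ADP² antibody-IRDye QC-1 and 8 nM ADP Alexa594 tracer, 1 h at RT. Endpoint fluorescence intensity read. Three experiments, four-parameter logistic fit.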

The target of a further assay is full-length Hsp90α (Homo sapiens, UniProt P07900). Nature of the assay: BS3 crosslinking assay, full length Hsp90α. Particulars: 2 μM protein; BS3 crosslinker. It is filed as biochemical. In short, it runs like this: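 Full-length Hsp90α used at 2 μM in 50 mM NaPO₄ and 150 mM NaCl, preincubated with compound for 1 h at room temperature. BS3 crosslinker added at 66–200 μM final for 1 h at RT, then quenched with 50 mM Tris-HCl pH 7.5 for 15 min. Analysed by 10% SDS-PAGE and western blot.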

Assay [4] has as its target T1, GST-Hsp90α CTD. Nature of the assay: BS3 crosslinking assay, GST-Hsp90α CTD. It is filed as biochemical. Particulars: 2 μM protein; NSC145366 10 μM to 100 μM.
Another assay concerns the target GST-Hsp90α NTD (Homo sapiens, UniProt P07900). In words: BS3 crosslinking assay, GST-Hsp90α NTD. It is filed as biochemical. Particulars: 2 μM protein. In outline:
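2 μM protein buffer-exchanged into 50 mM NaPO₄ and 150 mM NaCl, then preincubated with compound for 1 h at room temperature. BS3 added at 66–200 μM final for 1 h at RT, then quenched with 50 mM Tris-HCl pH 7.5 for 15 min. Boiled in SDS dye, run on 10% SDS-PAGE, western-blotted and probed with anti-GST antibody.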

Assay [5] concerns the target T1, GST-Hsp90α CTD. In words: ATP-agarose pulldown, Hsp90 CTD. It is filed as binding. Particulars: 200 μM compound, 6 μM CTD.
The target in the next assay is GST-Hsp90α CTD (626–732) (Homo sapiens, UniProt P07900). Nature of the assay: DARTs assay with GST-Hsp90α CTD. It is filed as binding. Particulars: 200 μM compound.

Entries after “also recorded” stand apart in the source; their conditions may differ.

T2 sequence (P08238 whole entry): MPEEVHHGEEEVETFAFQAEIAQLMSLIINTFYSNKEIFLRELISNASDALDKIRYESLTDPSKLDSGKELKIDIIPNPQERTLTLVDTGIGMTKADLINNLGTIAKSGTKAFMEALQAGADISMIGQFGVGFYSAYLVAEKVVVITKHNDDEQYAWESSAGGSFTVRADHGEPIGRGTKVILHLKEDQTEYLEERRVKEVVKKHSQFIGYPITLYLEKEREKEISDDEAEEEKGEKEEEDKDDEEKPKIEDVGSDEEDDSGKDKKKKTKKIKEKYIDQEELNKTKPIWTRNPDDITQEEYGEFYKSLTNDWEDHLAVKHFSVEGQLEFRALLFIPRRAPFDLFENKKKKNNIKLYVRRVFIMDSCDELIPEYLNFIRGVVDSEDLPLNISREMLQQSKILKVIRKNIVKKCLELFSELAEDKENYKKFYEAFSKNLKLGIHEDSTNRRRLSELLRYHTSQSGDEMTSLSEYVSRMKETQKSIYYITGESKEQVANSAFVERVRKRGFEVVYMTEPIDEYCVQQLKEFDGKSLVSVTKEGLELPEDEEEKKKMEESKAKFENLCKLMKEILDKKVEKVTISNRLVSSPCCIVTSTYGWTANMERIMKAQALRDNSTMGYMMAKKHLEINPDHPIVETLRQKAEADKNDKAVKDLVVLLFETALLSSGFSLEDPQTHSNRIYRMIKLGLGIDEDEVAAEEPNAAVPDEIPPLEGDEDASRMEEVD
His6-Hsp90β CTD, sequence (P08238 530-724): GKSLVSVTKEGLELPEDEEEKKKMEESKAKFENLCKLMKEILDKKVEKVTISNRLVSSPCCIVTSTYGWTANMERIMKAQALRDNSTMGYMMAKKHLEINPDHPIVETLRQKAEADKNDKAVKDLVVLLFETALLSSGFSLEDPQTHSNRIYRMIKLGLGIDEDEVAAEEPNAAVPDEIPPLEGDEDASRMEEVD
Hsp70, sequence (P0DMV8 whole entry): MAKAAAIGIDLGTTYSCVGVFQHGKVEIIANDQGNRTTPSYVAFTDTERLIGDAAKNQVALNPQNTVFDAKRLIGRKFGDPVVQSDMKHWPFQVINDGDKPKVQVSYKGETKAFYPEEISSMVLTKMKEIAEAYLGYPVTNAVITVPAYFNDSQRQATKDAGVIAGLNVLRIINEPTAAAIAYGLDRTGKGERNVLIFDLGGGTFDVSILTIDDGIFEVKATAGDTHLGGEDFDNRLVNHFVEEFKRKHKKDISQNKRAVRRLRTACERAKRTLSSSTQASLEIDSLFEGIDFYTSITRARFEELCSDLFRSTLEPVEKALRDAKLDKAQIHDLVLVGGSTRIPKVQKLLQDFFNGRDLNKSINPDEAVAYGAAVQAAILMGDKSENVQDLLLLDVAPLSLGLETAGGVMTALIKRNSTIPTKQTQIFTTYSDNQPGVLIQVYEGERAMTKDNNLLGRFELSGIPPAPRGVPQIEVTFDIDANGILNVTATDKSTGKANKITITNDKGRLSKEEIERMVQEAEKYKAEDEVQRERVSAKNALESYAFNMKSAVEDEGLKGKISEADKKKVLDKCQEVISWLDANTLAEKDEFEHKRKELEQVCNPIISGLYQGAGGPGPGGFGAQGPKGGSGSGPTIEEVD

On to `CC(C)(c1ccc(O)cc1)c1ccc(O)cc1` [BPA, Bisphenol A], for which the “inhibition of Hsp90 CTD chaperone (anti-aggregation) activity, ADH aggregation assay” value on GST-Hsp90α CTD [1] is “did not exhibit inhibition; also recorded: Minimal inhibition”. In addition, at Hsp90β [2] (0.5 μM Hsp90β, 250 μM ATP, 37 °C 30 min), the “IC50, Hsp90β ATPase function” value is “does not have a measurable IC50”.

Turning to `CC(C)(c1ccc(OCC2CO2)cc1)c1ccc(OCC2CO2)cc1` (stereo not shown) [BADGE, bisphenol A diglycidyl ether], the “inhibition of Hsp90 CTD chaperone (anti-aggregation) activity, ADH aggregation assay” value against GST-Hsp90α CTD [1] is on record as “slight inhibition”.

One may read the IC50 as the concentration at which inhibition is half-maximal. For the compound `CC(C)CNCC(O)COc1ccc(C(C)(C)c2ccc(OCC(O)CNCC(C)C)cc2)cc1` (stereo not shown) [Analog A8, 3,3’-((propane-2,2-diylbis(4,1-phenylene))bis(oxy))bis(1-(iso-butylamino)propan-2-ol)], the “oligomerization state of His6-Hsp90β CTD (crosslinking)” value on His6-Hsp90β CTD is listed as “CTD monomer band was eliminated”. In addition, at Hsp90β [2], the IC50 is around 262 µM.

For `CCNC(=O)c1noc(-c2cc(C(C)C)c(O)cc2O)c1-c1ccc(CN2CCOCC2)cc1` [AUY922], the “competition with FITC-GA binding to Hsp90β” value on Hsp90β [3] was “compete with fluorescently labeled GA”.

With `COC1=C2C[C@@H](C)C[C@H](OC)[C@H](O)[C@@H](C)/C=C(\C)[C@H](OC(N)=O)[C@@H](OC)/C=C\C=C(/C)C(=O)NC(=CC1=O)C2=O` [GA, geldanamycin, reference compound], on Hsp90β [3], the “competition with FITC-GA binding to Hsp90β” value is on record as “compete with fluorescently labeled GA”. In the assay on LNCaP cells, the “induction of classical heat shock response (Hsp70, Hsp27, Hsp40)” value is given as “did induce the classical heat shock response”. The “BRCA1 expression level compared to DMSO” value in the assay on LNCaP cells (GA control) was determined as 9%.

With `CC(C)(c1ccc(OCC(O)CNCc2ccco2)cc1)c1ccc(OCC(O)CNCc2ccco2)cc1` (stereo not shown) [Analog A3, 3,3’-((propane-2,2-diylbis(4,1-phenylene))bis(oxy))bis(1-((fur-an-2-ylmethyl)amino)propan-2-ol)], the “oligomerization state of His6-Hsp90β CTD (crosslinking)” value at His6-Hsp90β CTD is “oligomer formation was completely inhibited”. In addition, the “disruption of CTD dimer formation compared with Cm A1” value on His6-Hsp90β CTD (His6-Hsp90β CTD, 200 μM BS3 (Fig. S10)) is listed as “disrupt dimer formation more efficiently than Cm A1”.

On to `CN1CCN(CC(O)COc2ccc(C(C)(C)c3ccc(OCC(O)CN4CCN(C)CC4)cc3)cc2)CC1` (stereo not shown) [Analog A2, 3,3’-((propane-2,2-diylbis(4,1-phenylene))bis(oxy))bis(1-(4-methylpiperazin-1-yl)propan-2-ol)], for which the “oligomerization state of His6-Hsp90β CTD (crosslinking)” value on His6-Hsp90β CTD is “CTD monomer band was eliminated”. Also, on Hsp90β [2], the IC50 was around 216 µM.

On to `C=CCNC1=C2C[C@@H](C)C[C@H](OC)[C@H](O)[C@@H](C)/C=C(\C)[C@H](OC(N)=O)[C@@H](OC)/C=C\C=C(/C)C(=O)NC(=CC1=O)C2=O` [Analog 17-AAG, reference compound], for which the “inhibition of Hsp70 ATPase function” value against Hsp70 is “no effect on Hsp70 ATPase function”.

As for `CC(C)(c1ccc(OCC(O)CN2CCOCC2)cc1)c1ccc(OCC(O)CN2CCOCC2)cc1` (stereo not shown) [Analog A1, 3,3’-((propane-2,2-diylbis(4,1-phenylene))bis(oxy))bis(1-mor-pholinopropan-2-ol)], at His6-Hsp90β CTD, the “oligomerization state of His6-Hsp90β CTD (crosslinking)” value is listed as “CTD monomer band was eliminated”.

For `CO[C@H]1[C@H](OC(=O)c2ccc(C)[nH]2)[C@H](O)[C@@H](Oc2ccc3c(O)c(NC(=O)c4c[nH]c(C(=O)Nc5c(O)c6ccc(O[C@H]7OC(C)(C)[C@@H](OC)[C@H](OC(=O)c8ccc(C)[nH]8)[C@@H]7O)c(C)c6oc5=O)c4C)c(=O)oc3c2C)OC1(C)C` [Cm A1, coumermycin A1, reference compound], the “increase in ADH aggregation” value on GST-Hsp90α CTD [1] (50 μM, positive control) was ~ 40%. The “oligomerization state of His6-Hsp90β CTD (crosslinking)” value on His6-Hsp90β CTD is reported as “increases the level of monomeric Hsp90 CTD”. Moreover, the “oligomerization state of full-length Hsp90α (crosslinking)” value on full-length Hsp90α is on record as “slightly increases the monomer level of full-length Hsp90α”. In addition, at GST-Hsp90α CTD [4], the “oligomerization state of GST-Hsp90α CTD (crosslinking)” value is given as “increases the level of CTD monomers”. Besides, the “oligomerization of GST-Hsp90α NTD (crosslinking)” value at GST-Hsp90α NTD is on record as “appears to decrease oligomerization of the NTD”. For the same compound, the “inhibition of CTD binding to ATP-agarose” value on GST-Hsp90α CTD [5] is recorded as “inhibits CTD binding to ATP”.

For the compound `CO[C@@H]1[C@@H](O)[C@@H](O)[C@H](Oc2ccc3cc(NC(C)=O)c(=O)oc3c2C)OC1(C)C` [KU-32, reference compound], on GST-Hsp90α CTD (626–732), the “protection of Hsp90 CTD from pronase degradation (DARTs)” value is “protects the Hsp90 CTD from pronase degradation at levels comparable”.

For the origin of these results see PMC6453127 (Biochimica et biophysica acta. General subjects, 2017).
